Results of several laboratories.
Protocols differ between the studies behind these lines.
gag-pol reverse transcriptase: Gag-Pol polyprotein, reverse transcriptase (gag-pol, Human immunodeficiency virus 1, UniProt P03366)
gyrA: DNA gyrase subunit A (gyrA, Escherichia coli K-12, UniProt P0AES4)
PTK2B: Protein-tyrosine kinase 2-beta (PTK2B, Homo sapiens, UniProt Q14289)

| SMILES | target | assay | conditions | IC50 |
| --- | --- | --- | --- | --- |
| N#Cc1ccc(Nc2nc(N)cc(Oc3ccc(-c4cccc(C#N)c4)cc3F)n2)cc1 | gag-pol reverse transcriptase | enzyme activity, inhibitor | – | 340 nM |
| O=C1N=C(Nc2ccccc2)S/C1=C\c1ccccc1OCc1cn(Cc2ccccc2Br)nn1 | Aldo-keto reductase family 1 member A1 (AKR1A1, Homo sapiens, UniProt P14550) | enzyme activity, inhibitor, absorbance | pH 6.2 | 62000 nM |
| Cc1cc(C)cc(S(=O)(=O)c2c(C(=O)NCCCCNS(=O)(=O)c3ccc([N+](=O)[O-])cc3)[nH]c3ccc(Cl)cc23)c1 | gag-pol reverse transcriptase | enzyme activity, inhibitor, ELISA | – | 150 nM |
| CC(C)Oc1c(NC(=O)c2ccc(NC(=O)[C@H](CC(N)=O)NC(=O)c3ccc(NC(=O)c4ccc(C#N)nc4)cc3)cc2)ccc(C(=O)Nc2ccc(C(=O)O)cc2)c1O | gyrA | enzyme activity, inhibitor | – | 500 nM |
| N#Cc1ccc(COc2cccc(C3CCN(Cc4nc5ccc(C(=O)O)cc5n4C[C@@H]4CCO4)CC3)n2)c(F)c1 | Gastric inhibitory polypeptide receptor (GIPR, Homo sapiens, UniProt P48546) | cAMP, antagonist | – | > 10000 nM |
| O=C(Nc1cccc2[nH]ccc12)c1ccc(F)cc1 | Alpha-synuclein, monomer (SNCA, Homo sapiens, UniProt P37840) | amyloid aggregation, inhibitor, fluorescence | – | ~11600 nM |
| N#Cc1ccc(Nc2nc(N)cc(Oc3ccc(-c4ccccc4F)cc3)n2)cc1 | gag-pol reverse transcriptase | enzyme activity, inhibitor | – | 260 nM |
| CC(C)Oc1c(NC(=O)c2ccc(NC(=O)[C@H](CC(N)=O)NC(=O)c3ccc(NC(=O)c4ccc(NC(N)=O)cc4)cc3)cc2)ccc(C(=O)Nc2ccc(C(=O)O)cc2)c1O | gyrA | enzyme activity, inhibitor | – | 8700 nM |
| N#Cc1ccc(Nc2nc(N)cc(Oc3ccc(-c4ccccc4)cc3F)n2)cc1 | gag-pol reverse transcriptase | enzyme activity, inhibitor | – | 160 nM |
| CC(C)Oc1c(NC(=O)c2ccc(NC(=O)[C@H](CC(N)=O)NC(=O)c3cccc(-c4cccc(C#N)c4)c3)cc2)ccc(C(=O)Nc2ccc(C(=O)O)cc2)c1O | gyrA | enzyme activity, inhibitor | – | > 50000 nM |
| Cc1ccc(C(=O)Nc2ccc(S(=O)(=O)O)c3cc(S(=O)(=O)O)cc(S(=O)(=O)O)c23)cc1NC(=O)c1cccc(NC(=O)Nc2cccc(C(=O)Nc3cc(C(=O)Nc4ccc(S(=O)(=O)O)c5cc(S(=O)(=O)O)cc(S(=O)(=O)O)c45)ccc3C)c2)c1 | P2X purinoceptor 2 (P2RX2, Homo sapiens, UniProt Q9UBL9) | calcium signal, antagonist | – | 22500 nM |
| Cc1cc(C)cc(S(=O)(=O)c2c(C(=O)NCCCNS(=O)(=O)c3ccc(F)cc3)[nH]c3ccc(Cl)cc23)c1 | gag-pol reverse transcriptase | enzyme activity, inhibitor, ELISA | – | 100 nM |
| CC(C)Oc1c(NC(=O)c2ccc(NC(=O)[C@H](CC(N)=O)NC(=O)c3ccc(NC(=O)c4ccc(C#N)cn4)cc3)cc2)ccc(C(=O)Nc2ccc(C(=O)O)cc2)c1O | gyrA | enzyme activity, inhibitor | – | 900 nM |
| Cc1cc(C)cc(S(=O)(=O)c2c(C(=O)NCCCCCNS(=O)(=O)c3cccs3)[nH]c3ccc(Cl)cc23)c1 | gag-pol reverse transcriptase | enzyme activity, inhibitor, ELISA | – | 220 nM |
| COC(=O)C1CCN(C(=O)Cc2ccc(NCc3cnc4nc(N)nc(N)c4n3)cc2)CC1 | Cytochrome P450 2C19 (CYP2C19, Homo sapiens, UniProt P33261) | enzyme activity, inhibitor, luciferase | – | 7760 nM |
| Cc1cc(C)cc(S(=O)(=O)c2c(C(=O)NCCNS(=O)(=O)c3ccc(-c4ccccc4)cc3)[nH]c3ccc(Cl)cc23)c1 | gag-pol reverse transcriptase | enzyme activity, inhibitor, ELISA | – | 180 nM |
| Cc1cc(C(=O)Nc2ccc(C(=O)N[C@@H](CC(N)=O)C(=O)Nc3ccc(C(=O)Nc4ccc(C(=O)Nc5ccc(C(=O)O)cc5)c(O)c4OC(C)C)cc3)cc2)ccc1C#N | gyrA | enzyme activity, inhibitor | – | 1600 nM |
| CCn1ncc2c1-c1cnc(N)c(c1)O[C@H](C)c1cc(F)ccc1-c1nn(C)nc1C2 | PTK2B | enzyme activity, inhibitor, radiometric | – | 14 nM |

| SMILES | target | assay | conditions | IC50 |
| --- | --- | --- | --- | --- |
| CC(C)Oc1c(NC(=O)c2ccc(NC(=O)[C@H](CC(N)=O)NC(=O)c3ccc(NC(=O)C(C)Oc4ccc(C#N)cc4)cc3)cc2)ccc(C(=O)Nc2ccc(C(=O)O)cc2)c1O (stereo partly drawn) | gyrA | enzyme activity, inhibitor | – | 1800 nM |
| Cc1cc(C)cc(S(=O)(=O)c2c(C(=O)NCCCCCNS(=O)(=O)c3ccc(F)cc3)[nH]c3ccc(Cl)cc23)c1 | gag-pol reverse transcriptase | enzyme activity, inhibitor, ELISA | – | 150 nM |
| CC(C)c1cccc2c(-c3ccccc3)cc(-c3ccc(-c4ccc(C(=O)O)cc4)[nH]3)nc12 | Retinoic acid receptor alpha (RARA, Homo sapiens, UniProt P10276) | reporter gene, antagonist | – | 15 nM |
| CC[C@@H](C(=O)Nc1ccc(C(N)=O)c(F)c1)n1cc(OC)c(-c2cc(Cl)ccc2-n2cc(C(F)(F)F)nn2)cc1=O | Plasminogen (PLG, Homo sapiens, UniProt P00747) | enzyme activity, inhibitor | – | 2100 nM |
| O=C(Nc1ccn(Cc2ccc(O)cc2C(F)(F)F)n1)c1c(F)cccc1F | 5-hydroxytryptamine receptor 3A (HTR3A, Homo sapiens, UniProt P46098) | ion current, inhibitor | – | > 10000 nM |
| Cc1cc(/C=C/C#N)cc(C)c1Nc1ccnc(Nc2ccc(C#N)cc2)n1 | gag-pol reverse transcriptase | enzyme activity, inhibitor | – | 14 nM |
| CC1(C)C(/C=C/C=C2/N(CCCc3ccccc3)c3ccc4ccccc4c3C2(C)C)=[N+](CCCc2ccccc2)c2ccc3ccccc3c21 | Protein arginine N-methyltransferase 6 (PRMT6, Homo sapiens, UniProt Q96LA8) | enzyme activity, inhibitor, radiometric | – | 750 nM |
| Cc1cc(C)cc(S(=O)(=O)c2c(C(=O)NCCCNS(=O)(=O)c3ccccc3)[nH]c3ccc(Cl)cc23)c1 | gag-pol reverse transcriptase | enzyme activity, inhibitor, ELISA | – | 84 nM |
| CC(C)Oc1c(NC(=O)c2ccc(NC(=O)[C@H](CC(N)=O)NC(=O)c3ccc(NC(=O)c4ccc([N+](=O)[O-])c5cccnc45)cc3)cc2)ccc(C(=O)Nc2ccc(C(=O)O)cc2)c1O | gyrA | enzyme activity, inhibitor | – | 300 nM |
| N#Cc1ccc(Nc2nc(N)cc(Oc3c(F)cc(-c4cccc(F)c4)cc3F)n2)cc1 | gag-pol reverse transcriptase | enzyme activity, inhibitor | – | 70 nM |
| COc1ccc2c(Oc3ccc4c(C(=O)Nc5ccccc5N)cccc4c3)ccnc2c1 | Receptor tyrosine-protein kinase erbB-2 (ERBB2, Homo sapiens, UniProt P04626) | enzyme activity, inhibitor | – | > 500 nM |
| N#Cc1ccc(Nc2nc(N)cc(Oc3ccc(-c4ccccc4C#N)cc3F)n2)cc1 | gag-pol reverse transcriptase | enzyme activity, inhibitor | – | 100 nM |
| CCCCCCCc1ccc(CCc2cccc(O)c2C(=O)O)cc1 | Histone acetyltransferase p300 (EP300, Homo sapiens, UniProt Q09472) | enzyme activity, inhibitor, radiometric | – | > 200000 nM |
| CC(C)Oc1c(NC(=O)c2ccc(NC(=O)[C@H](CC(N)=O)NC(=O)c3ccc(NC(=O)c4ccc(N)cc4)cc3)cc2)ccc(C(=O)Nc2ccc(C(=O)O)cc2)c1O | gyrA | enzyme activity, inhibitor | – | 26800 nM |
| Cc1cc(C)cc(S(=O)(=O)c2c(C(=O)NCCNS(=O)(=O)c3ccccc3)[nH]c3ccc(Cl)cc23)c1 | gag-pol reverse transcriptase | enzyme activity, inhibitor, ELISA | – | 55 nM |
| N#Cc1ccc(Nc2nc(N)cc(Oc3ccc(-c4ccc(F)cc4)cc3F)n2)cc1 | gag-pol reverse transcriptase | enzyme activity, inhibitor | – | 60 nM |
| Cc1cc(C)cc(S(=O)(=O)c2c(C(=O)NCCCNS(=O)(=O)c3ccc(C#N)cc3)[nH]c3ccc(Cl)cc23)c1 | gag-pol reverse transcriptase | enzyme activity, inhibitor, ELISA | – | 100 nM |
| CNC(=O)c1ccccc1Nc1cc(Nc2cc(C)c(C3CCN(CCCCCCNC(=O)COc4cccc5c4C(=O)N(C4CCC(=O)NC4=O)C5=O)CC3)cc2OC(C)C)ncc1C(F)(F)F (stereo not drawn) | PTK2B | enzyme activity, inhibitor | – | 296 nM |
